These results are taken from ChEMBL document CHEMBL4477194, “Royal Jelly Constituents Increase the Expression of Extracellular Superoxide Dismutase through Histone Acetylation in Monocytic THP-1 Cells” (J Nat Prod, 2016).

The species entered for data set [1] is Homo sapiens. Briefly: Upregulation of HDAC1 inhibition/ERK signalling activation-mediated extracellular SOD protein expression in human THP1 cells at 100 uM incubated for 24 hrs by ELISA. The class given is cell-based. The gist of the method:
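THP-1 cells treated 24 h at 100 μM and collected in PBS. Cellular EC-SOD protein content measured by ELISA. Means ± SD of three independent experiments.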
On the technique in general: In an ELISA, binding on a coated surface is turned into a signal by an enzyme label.

The species entered for data set [2] is Homo sapiens. Briefly: Upregulation of HDAC1 inhibition/ERK signalling activation-mediated extracellular SOD mRNA expression in human THP1 cells at 1 to 10 uM incubated for 24 hrs by RT-PCR method. The class given is cell-based. In a few lines:
(§1)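 THP-1 cells treated 24 h at the indicated concentrations, or at 100 μM for the indicated times. EC-SOD mRNA measured by real-time RT-PCR normalized to 18S rRNA. Means ± SD of three independent experiments.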

The subject of data set [3] is THP-1. Briefly: Cytotoxicity against human THP1 cells assessed as reduction in cell viability at 100 uM after 24 hrs by MTT assay. The class given is cell-based. The conditions noted are these: thp-1, 24 h. The gist of the method:
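THP-1 cells treated 24 h in 24-well plates; medium replaced with 10% FCS-RPMI 1640 containing 0.5 mg/mL MTT, 2 h at 37 °C, 5% CO2. Formazan dissolved in 2-propanol with 0.04 N HCl, read at 595 nm (reference 655 nm). Mean ± SD, n = 3.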
On the technique in general: Tetrazolium dyes change colour on reduction, which living cells bring about.

For data set [4], the species on record is Homo sapiens. Briefly: Upregulation of HDAC1 inhibition/ERK signalling activation-mediated extracellular SOD mRNA expression in human THP1 cells at 100 uM by RT-PCR method. The format is cell-based. As to conditions: TDE = time-dependent effect. In a few lines: as §1
Data set [5] has as its target Histone deacetylase 1 (Homo sapiens) (UniProt Q13547). Nature of the data set: Inhibition of HDAC1 in human THP1 cells assessed as increase in histone H4 acetylation level at 50 uM after 12 hrs by Western blot analysis relative to control. The format is cell-based. The gist of the method:
(§2)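 THP-1 cells treated 12 h at the indicated concentrations. Acetylated histone H3 and H4 detected by Western blot (20 μg protein, 12% SDS-PAGE, PVDF, primary antibodies 1:1000). Histone loading checked by Coomassie staining.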

For data set [6] the target is unchanged. Nature of the data set: Inhibition of HDAC1 in human THP1 cells assessed as increase in histone H4 acetylation level at 100 uM after 12 hrs by Western blot analysis relative to control. The class given is cell-based. In a few lines:
as §2
(In western blotting, separated proteins are transferred to a membrane and probed.)

Data set [7] has the same target. Briefly: Inhibition of HDAC1 in human THP1 cells assessed as increase in histone H3 acetylation level at 50 uM after 12 hrs by Western blot analysis relative to control. The class given is cell-based. The gist of the method:
as §2

Data set [8] has the same target. Briefly: Inhibition of HDAC1 in human THP1 cells assessed as increase in histone H3 acetylation level at 100 uM after 12 hrs by Western blot analysis relative to control. The format is cell-based. The gist of the method: as §2
Data set [9] shares this target. Nature of the data set: Upregulation of HDAC1 inhibition-mediated histone H4 acetylation-induced extracellular SOD expression in human THP1 cells at 100 uM after 12 hrs by chromatin immunoprecipitation method. The format is cell-based. The gist of the method:
(§3)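 THP-1 cells (5 × 10^6) treated 12 h, at 1 mM or 100 μM per line. Cross-linked with formaldehyde 5 min at room temperature and chromatin sonicated to 150–800 bp. Immunoprecipitated overnight on protein G beads and washed in RIPA I/II and TE. Eluted with RNase A and proteinase K. EC-SOD promoter binding expressed as % of input.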

For data set [10] the target is unchanged. Nature of the data set: Upregulation of HDAC1 inhibition-mediated histone H3 acetylation-induced extracellular SOD expression in human THP1 cells at 100 uM after 12 hrs by chromatin immunoprecipitation method. The format is cell-based. In a few lines:
as §3

The species entered for data set [11] is Homo sapiens. Briefly: Induction of ERK phosphorylation in human THP1 cells at 50 to 100 uM incubated for 3 hrs by Western blot analysis. The format is cell-based. The gist of the method:
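THP-1 cells treated 3 h at the indicated concentrations. Whole-cell extracts, 20 μg protein, run on 12% SDS-PAGE and transferred to PVDF. Blocked in 1% BSA/PBS. Probed with anti-phospho-ERK and anti-ERK (1:1000), then biotin-conjugated secondary (1:1000).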

Data set [12] is filed under the species Homo sapiens. Nature of the data set: Upregulation of HDAC1 inhibition/ERK signalling activation-mediated extracellular SOD mRNA expression in human THP1 cells at 100 uM after 24 hrs in presence of ERK inhibitor U0126 by RT-PCR method. The format is cell-based. The gist of the method:
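THP-1 cells pretreated 30 min with 5 μM U0126, then exposed to compound at 100 μM for 24 h. EC-SOD mRNA measured by real-time RT-PCR normalized to 18S rRNA.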

Data set [13] concerns THP-1. Nature of the data set: Downregulation of HDAC1 mRNA expression in human THP1 cells at 100 uM after 24 hrs by RT-PCR method. The format is functional, cell-based. In a few lines:
(§4)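 THP-1 cells in RPMI 1640 with 10% heat-inactivated FCS, 37 °C, 5% CO2. Seeded 2.0 × 10^6 cells per 3.5 cm dish and treated 24 h, at 1 mM for the 1 mM lines and 100 μM for the 100 μM lines. RNA extracted in TRIzol, then real-time RT-PCR normalized to 18S rRNA. Means ± SD of three independent experiments; ANOVA with Bonferroni post hoc.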

Data set [14] deals with THP-1. Nature of the data set: Downregulation of HDAC2 mRNA expression in human THP1 cells at 100 uM after 24 hrs by RT-PCR method. The format is functional, cell-based. The gist of the method:
as §4

Data set [15] relates to THP-1. Briefly: Upregulation of HDAC4 mRNA expression in human THP1 cells at 100 uM after 24 hrs by RT-PCR method. The format is functional, cell-based. The gist of the method:
as §4

The test system of data set [16] is THP-1. Briefly: Downregulation of HDAC5 mRNA expression in human THP1 cells at 100 uM after 24 hrs by RT-PCR method. The format is functional, cell-based. In a few lines:
as §4

Data set [17] deals with THP-1. Nature of the data set: Downregulation of HDAC6 mRNA expression in human THP1 cells at 100 uM after 24 hrs by RT-PCR method. The format is functional, cell-based. The gist of the method: as §4
Data set [18] has as its system THP-1. Nature of the data set: Upregulation of HDAC10 mRNA expression in human THP1 cells at 100 uM after 24 hrs by RT-PCR method. The format is functional, cell-based. The gist of the method:
as §4

For data set [19], the target named is Histone deacetylase 1 (Homo sapiens) (UniProt Q13547). Briefly: Inhibition of recombinant HDAC1 catalytic domain (unknown origin) using HDAC substrate at 100 uM preincubated for 1 hr followed by substrate addition measured after 30 mins by fluorescence assay relative to control. The gist of the method:
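Recombinant HDAC1 in assay buffer exposed to compound at 100 μM for 1 h. Fluorogenic HDAC substrate then added, 30 min at 37 °C in the dark. Developer added, 15 min at room temperature. Fluorescence read at ex 365 nm, em 410–460 nm, relative to untreated.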

Active and inactive are the calls of the source. The calls are words filed in the database; no cut-off is given here.

Chain of Histone deacetylase 1 (Homo sapiens) (Q13547 whole entry, the tested form may be a part): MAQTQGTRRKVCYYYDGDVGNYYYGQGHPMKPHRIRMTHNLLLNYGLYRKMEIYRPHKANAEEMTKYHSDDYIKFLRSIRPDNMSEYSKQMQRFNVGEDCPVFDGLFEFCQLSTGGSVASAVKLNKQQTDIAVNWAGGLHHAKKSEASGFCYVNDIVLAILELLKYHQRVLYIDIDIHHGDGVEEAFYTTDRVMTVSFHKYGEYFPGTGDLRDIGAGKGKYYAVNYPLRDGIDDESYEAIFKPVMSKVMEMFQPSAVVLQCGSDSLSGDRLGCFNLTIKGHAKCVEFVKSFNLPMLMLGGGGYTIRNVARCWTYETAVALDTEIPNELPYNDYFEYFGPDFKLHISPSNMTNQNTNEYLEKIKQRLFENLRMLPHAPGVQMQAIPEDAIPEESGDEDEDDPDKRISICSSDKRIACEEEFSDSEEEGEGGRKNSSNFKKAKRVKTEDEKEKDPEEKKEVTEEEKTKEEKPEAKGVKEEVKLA

In the case of `CCCCCCC(/C=C/C(=O)OCC)OO` (centres undefined), the outcome (in the data set filed under Homo sapiens [1]; in [9]; in data set [10]; in the data set filed under Homo sapiens [11]; in the data set on THP-1 [13]; in the data set with THP-1 [14]) was Active. For the same molecule, the result in the data set on THP-1 [15], in the data set on THP-1 [16], in the data set with THP-1 [17] and in the data set with THP-1 [18] was Active. The outcome in the data set listed under Homo sapiens [2] and in the data set filed under Homo sapiens [12] was inactive. Further, the Activity entry in the data set with THP-1 [3] was “Non-Toxic”; in the data set listed under Homo sapiens [4] it was “Tde”. In addition, the fold change (FC) in data set [5] came out at 3.32; in data set [6] it was 3.77; in data set [7] it was 1.82; in data set [8], 4.27. The inhibition – broadly, the change of the read-out against control, counted positive when it falls – in [19] was 50%.
